These results are taken from ChEMBL document CHEMBL1122854, “Novel bis[1,6-dihydro-6,6-dimethyl-1,3,5-triazine-2,4-diamines] as antitrypanosomal agents” (1985).

SMILES strings stand for the structures.

Holding throughout (format): functional
The subject of assay [1] is Mus musculus. Put plainly: (§1) Antitrypanosomal activity was evaluated against Trypanosoma rhodesiense infections in mice, at dose 26 mg/kg, administered subcutaneously;Cures. To be noted: route subcutaneous. Put shortly:
(§2)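 IUR/HA Swiss mice (six weeks old, 30-32 g) infected i.p. with Wellcome CT strain T. rhodesiense. A single subcutaneous dose in peanut oil was given about 2 h after inoculation, with five mice per dose level. Positive control was stilbamidine or 2-hydroxystilbamidine isethionate at 40 mg/kg. Deaths before day 4 were scored toxic, and 30-day survivors cured.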

Assay [2] deals with Mus musculus. Briefly: Antitrypanosomal activity was evaluated against Trypanosoma rhodesiense infections in mice, at dose 424 mg/kg, administered subcutaneously; Cures. As to conditions: route subcutaneous. The method in brief:
as §2

Assay [3] deals with Mus musculus. Briefly: Antitrypanosomal activity was evaluated against Trypanosoma rhodesiense infections in mice, at dose 53 mg/kg, administered subcutaneously;Cures. To be noted: route subcutaneous. The method in brief: as §2
In assay [4] the test system is Mus musculus. Briefly: (§3) Antitrypanosomal activity was evaluated against Trypanosoma rhodesiense infections in mice, at dose 106 mg/kg, administered subcutaneously;Toxic. To be noted: route subcutaneous. Put shortly: as §2
Assay [5] has as its system Mus musculus. Put plainly: (§4) Antitrypanosomal activity was evaluated against Trypanosoma rhodesiense infections in mice, at dose 212 mg/kg, administered subcutaneously. As to conditions: route subcutaneous. Put shortly: as §2
The test system of assay [6] is Trypanosoma brucei rhodesiense. Briefly: Antitrypanosomal activity against Trypanosoma rhodesiense infections in mice, 106 mg/kg administered subcutaneously. To be noted: route subcutaneous. Put shortly: (§5)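 Six-week-old IUR/HA Swiss mice (30-32 g), 5 per dose, infected ip with 0.5 mL of a 1:50 000 dilution of heparinized heart blood from donor mice infected 3 days before (Wellcome CT strain). Single sc dose in peanut oil about 2 h post-inoculation. Deaths before day 4 counted toxic. ΔMST versus untreated controls; survivors at 30 days counted cured.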

The subject of assay [7] is Trypanosoma brucei rhodesiense. Briefly: Anti-trypanosomal activity against Trypanosoma rhodesiense infections in mice, 26 mg/kg administered subcutaneously. As to conditions: route subcutaneous. Put shortly: as §5
Assay [8] relates to Trypanosoma brucei rhodesiense. Put plainly: Antitrypanosomal activity was evaluated against Trypanosoma rhodesiense infections in mice, at dose 53 mg/kg, administered subcutaneously. As to conditions: route subcutaneous. The method in brief: as §5
Assay [9] relates to Mus musculus. Briefly: Antitrypanosomal activity was evaluated against Trypanosoma rhodesiense infections in mice, at dose 13 mg/kg, administered subcutaneously;Cures. As to conditions: route subcutaneous. Put shortly: as §2
The subject of assay [10] is Mus musculus. Briefly: Antitrypanosomal activity was evaluated against Trypanosoma rhodesiense infections in mice, at dose 212 mg/kg, administered subcutaneously;Cures. To be noted: route subcutaneous. Put shortly: as §2
Assay [11] has as its system Mus musculus. Briefly: Antitrypanosomal activity was evaluated against Trypanosoma rhodesiense infections in mice, at dose 106 mg/kg, administered subcutaneously;Cures. To be noted: route subcutaneous. Put shortly: as §2
The test system of assay [12] is Mus musculus. Briefly: Antitrypanosomal activity was evaluated against Trypanosoma rhodesiense infections in mice, at dose 6.6 mg/kg, administered subcutaneously;Cures. To be noted: route subcutaneous. Put shortly:
as §2

Assay [13] relates to Mus musculus. Put plainly: Antitrypanosomal activity was evaluated against Trypanosoma rhodesiense infections in mice, at dose 1.6 mg/kg, administered subcutaneously;Cures. As to conditions: route subcutaneous. The method in brief: as §2
Assay [14] deals with Mus musculus. Put plainly: Antitrypanosomal activity was evaluated against Trypanosoma rhodesiense infections in mice, at dose 53 mg/kg, administered subcutaneously; Cures. As to conditions: route subcutaneous. Put shortly: as §2
Assay [15] relates to Mus musculus. Put plainly: Antitrypanosomal activity was evaluated against Trypanosoma rhodesiense infections in mice, at dose 3.3 mg/kg, administered subcutaneously;Toxic. As to conditions: route subcutaneous. The method in brief: as §2
The test system of assay [16] is Trypanosoma brucei rhodesiense. Briefly: Antitrypanosomal activity against Trypanosoma rhodesiense infections in mice, 424 mg/kg administered subcutaneously. To be noted: route subcutaneous. The method in brief:
as §2

Assay [17] concerns Mus musculus. Briefly: (§6) Antitrypanosomal activity was evaluated against Trypanosoma rhodesiense infections in mice, at dose 6.6 mg/kg, administered subcutaneously. As to conditions: route subcutaneous. The method in brief:
as §2

Assay [18] has as its system Trypanosoma brucei rhodesiense. Briefly: Antitrypanosomal activity was evaluated against Trypanosoma rhodesiense infections in mice, at dose 26 mg/kg, administered subcutaneously. As to conditions: route subcutaneous. Put shortly: as §2
The subject of assay [19] is Trypanosoma brucei rhodesiense. Put plainly: Antitrypanosomal activity was evaluated against Trypanosoma rhodesiense infections in mice, at dose 106 mg/kg, administered subcutaneously. To be noted: route subcutaneous. Put shortly:
as §2

Assay [20] relates to Mus musculus. Briefly: Antitrypanosomal activity was evaluated against Trypanosoma rhodesiense infections in mice, at dose 13 mg/kg, administered subcutaneously. To be noted: route subcutaneous. Put shortly:
as §2

Assay [21] concerns Trypanosoma brucei rhodesiense. Put plainly: Antitrypanosomal activity was evaluated against Trypanosoma rhodesiense infections in mice, at dose 1.6 mg/kg, administered subcutaneously. As to conditions: route subcutaneous. Put shortly: as §5
The subject of assay [22] is Trypanosoma brucei rhodesiense. Briefly: Antitrypanosomal activity against Trypanosoma rhodesiense infections in mice, 3.3 mg/kg administered subcutaneously. As to conditions: route subcutaneous. Put shortly: as §5
In assay [23] the test system is Mus musculus. Briefly: Antitrypanosomal activity was evaluated against Trypanosoma rhodesiense infections in mice, at dose 13mg/kg, administered subcutaneously. The method in brief:
as §5

Assay [24] relates to Mus musculus. Briefly: Antitrypanosomal activity was evaluated against Trypanosoma rhodesiense infections in mice, at dose 3.3 mg/kg, administered subcutaneously. As to conditions: route subcutaneous. Put shortly:
as §5

The subject of assay [25] is Mus musculus. Described as §6. To be noted: route subcutaneous. The method in brief: as §5
This is another data set of the same source.

Assay [26] deals with Mus musculus. Briefly: Antitrypanosomal activity was evaluated against Trypanosoma rhodesiense infections in mice, at dose 424 mg/kg, administered subcutaneously;Cures. To be noted: route subcutaneous. The method in brief: as §2
For assay [27], the system named is Mus musculus. Briefly: Antitrypanosomal activity was evaluated against Trypanosoma rhodesiense infections in mice, at dose 13 mg/kg, administered subcutaneously;Toxic. As to conditions: route subcutaneous. The method in brief:
as §2

Assay [28] has as its system Mus musculus. Put plainly: Antitrypanosomal activity was evaluated against Trypanosoma rhodesiense infections in mice, at dose 6.6 mg/kg, administered subcutaneously;Toxic. To be noted: route subcutaneous. The method in brief:
as §2

In assay [29] the test system is Mus musculus. Put plainly: Antitrypanosomal activity was evaluated against Trypanosoma rhodesiense infections in mice, at dose 26 mg/kg, administered orally;Toxic. As to conditions: in the assay text read “administered subcutaneously” for “administered orally”.
For assay [30], the system named is Mus musculus. Put plainly: Antitrypanosomal activity was evaluated against Trypanosoma rhodesiense infections in mice, at dose 106 mg/kg, administered orally. As to conditions: route oral.
The subject of assay [31] is Mus musculus. Put plainly: Antitrypanosomal activity was evaluated against Trypanosoma rhodesiense infections in mice, at dose 212 mg/kg, administered orally. As to conditions: route oral.
Assay [32] concerns Mus musculus. Briefly: Antitrypanosomal activity was evaluated against Trypanosoma rhodesiense infections in mice, at dose 26 mg/kg, administered orally. To be noted: route oral.
Assay [33] has as its system Mus musculus. Put plainly: Antitrypanosomal activity was evaluated against Trypanosoma rhodesiense infections in mice, at dose 424 mg/kg, administered orally. As to conditions: route oral.
For assay [34], the system named is Mus musculus. Put plainly: Antitrypanosomal activity was evaluated against Trypanosoma rhodesiense infections in mice, at dose 53 mg/kg, administered orally. To be noted: route oral.
The subject of assay [35] is Mus musculus. Put plainly: Antitrypanosomal activity was evaluated against Trypanosoma rhodesiense infections in mice, at dose 1.6mg/kg, administered subcutaneously;Cures. Put shortly: as §2
For assay [36], the system named is Mus musculus. Put plainly: Antitrypanosomal activity was evaluated against Trypanosoma rhodesiense infections in mice, at dose 3.3 mg/kg, administered subcutaneously;Cures. As to conditions: route subcutaneous. The method in brief: as §2
The test system of assay [37] is Mus musculus. Put plainly: Antitrypanosomal activity was evaluated against Trypanosoma rhodesiense infections in mice, at dose 53 mg/kg, administered subcutaneously;Toxic. As to conditions: route subcutaneous. Put shortly:
as §2

The subject of assay [38] is Trypanosoma brucei rhodesiense. The assay is described as §3. To be noted: route subcutaneous. Put shortly: as §2
Assay [39] has as its system Mus musculus. Briefly: Antitrypanosomal activity was evaluated against Trypanosoma rhodesiense infections in mice, at dose 212 mg/kg, administered subcutaneously;Toxic. To be noted: route subcutaneous. The method in brief: as §2
In assay [40] the test system is Trypanosoma brucei rhodesiense. The description is as §4. As to conditions: route subcutaneous. The method in brief: as §5
The subject of assay [41] is Mus musculus. The description is as §1. As to conditions: route subcutaneous. The method in brief: as §5
The source holds these as a separate data set.

Assay [42] relates to Trypanosoma brucei rhodesiense. Put plainly: Antitrypanosomal activity against Trypanosoma rhodesiense infections in mice, 6.6 mg/kg administered subcutaneously. As to conditions: route subcutaneous. Put shortly: as §5

Regarding `CC1(C)N=C(N)N=C(N)N1c1ccc(Cc2ccc(N3C(N)=NC(N)=NC3(C)C)cc2)cc1.Cl.Cl`, the values for the Cures in assay [1], in assay [2] and in assay [3] were 1, 5 and 2, respectively. The Toxic in assay [4] is given as 2; in assay [5], 5. The “Delta MST” value in assay [6] was determined as 8 days; in assay [7], 4 days; in assay [8], 6.5 days.

For `CC1(C)N=C(N)N=C(N)N1c1ccc(/C=C/c2ccc(N3C(N)=NC(N)=NC3(C)C)cc2)cc1.Cl.Cl`, the Cures in assay [9] was found to be 5; in assay [10], 4; in [1] it was 3; in [11], 3; in assay [12], 3; in [13], 1. The Cures in assay [14] was 5.

As to `CC1(C)N=C(N)N=C(N)N1c1ccc(OCCCOc2ccc(N3C(N)=NC(N)=NC3(C)C)cc2)cc1.Cl.Cl`, the Toxic is recorded as 1 in assay [15]; 5 in assay [16]; 5 in [17]; 5 in assay [18]; 5 in assay [19]; 5 in assay [20]. Besides, the “Delta MST” value in assay [21] and in assay [22] was 0 days in each case.

Take `CC1(C)N=C(N)N=C(N)N1c1ccc(C(c2ccc(N3C(N)=NC(N)=NC3(C)C)cc2)c2ccc(N3C(N)=NC(N)=NC3(C)C)cc2)cc1.Cl.Cl`: the Toxic in [16], in assay [18] and in assay [19] was 5 in each case. The “Delta MST” value was 0.1 days in [21], 0.1 days in assay [23], -0.1 days in assay [24] and -0.1 days in assay [25].

As for `CC1(C)N=C(N)N=C(N)N1c1ccc(CCc2cccc(N3C(N)=NC(N)=NC3(C)C)c2)cc1.Cl.Cl`, the Cures in assay [12] and in [26] was 1 throughout. For the same compound, the Toxic in assay [27] amounted to 1; in [28] it was 1; in assay [29] it was 5. Further, the “Delta MST” value in assay [30] stood at 0.4 days; in assay [31], 1.8 days; in [32], 0 days; in assay [33] it was 3.7 days; in assay [34], 0.2 days; in [24] it was 1 days. In addition, the “Delta MST” value in assay [25] was determined as 1.7 days.

With `CC1(C)N=C(N)N=C(N)N1c1ccc2c(c1)Cc1cc(N3C(N)=NC(N)=NC3(C)C)ccc1-2.Cl.Cl`, the Cures in assay [9] amounted to 3; in [35], 1; in [11], 1; in assay [12], 2; in assay [36], 1; in assay [3], 4. For the same compound, the Toxic was found to be 5 in assay [16], 1 in [37], 3 in [38] and 4 in assay [39]. In addition, the “Delta MST” value is 3 days in assay [21]; 2 days in assay [6]; 26 days in [40]; 4.5 days in [7]; 3 days in assay [41]; 4 days in [22]. In [42], the “Delta MST” value was found to be 4.3 days.
